# Many of the other results were omitted from the sample, so hits are more common in it than they were.
# KDM4C inh – KDM4C (human) demethylase inhibition | inhibition, % at 12.5 µM | GST-KDM4C 2-372, H3K9me3 peptide, LANCE TR-FRET | AID 720574 | Q9H3R0 | hit rate 0.15% among 96,000;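 active = mean replicate inhibition above about 25%, with at least 55% of replicates also reaching it, limit read from the data, passing the limit was not always enough; inconclusive = only one of those two conditions met; inactive = neither condition met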
# Target sequence (Q9H3R0 2-372 limits assumed): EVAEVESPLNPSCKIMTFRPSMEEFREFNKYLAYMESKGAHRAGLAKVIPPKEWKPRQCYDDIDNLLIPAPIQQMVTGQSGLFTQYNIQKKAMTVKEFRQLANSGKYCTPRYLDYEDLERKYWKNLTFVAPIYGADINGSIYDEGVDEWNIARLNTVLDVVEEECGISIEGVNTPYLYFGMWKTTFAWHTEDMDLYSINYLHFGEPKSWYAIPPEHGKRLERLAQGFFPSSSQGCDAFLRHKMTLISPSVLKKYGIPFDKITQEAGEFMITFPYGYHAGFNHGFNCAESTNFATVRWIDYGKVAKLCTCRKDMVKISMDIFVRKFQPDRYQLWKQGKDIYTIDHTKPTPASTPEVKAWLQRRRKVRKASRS
#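 Compound: one test concentration per compound; Material: GST-GASC-1 enzyme fragment 2-372; Amount: GASC-1 enzyme at 10 nM final in reaction; Also added: H3K9me3 peptide substrate, Fe(II), 2-oxoglutarate; Technique: LANCE TR-FRET; Times: 30 min demethylation and 1 h detection at room temperature.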
# IDH1 mut inh – blocks human IDH1 R132H reductase activity; O75874; diaphorase/resazurin fluorescence, 60 min; inhibition, % at 10 µM; hit rate 0.18% among 70,000; in the data active = inhibition above about 34%; inconclusive = no clear call, values can overlap the other calls; inactive = below about 11%;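 note: 0% = DMSO and 100% = no enzyme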
# Target sequence (O75874 whole entry R132H): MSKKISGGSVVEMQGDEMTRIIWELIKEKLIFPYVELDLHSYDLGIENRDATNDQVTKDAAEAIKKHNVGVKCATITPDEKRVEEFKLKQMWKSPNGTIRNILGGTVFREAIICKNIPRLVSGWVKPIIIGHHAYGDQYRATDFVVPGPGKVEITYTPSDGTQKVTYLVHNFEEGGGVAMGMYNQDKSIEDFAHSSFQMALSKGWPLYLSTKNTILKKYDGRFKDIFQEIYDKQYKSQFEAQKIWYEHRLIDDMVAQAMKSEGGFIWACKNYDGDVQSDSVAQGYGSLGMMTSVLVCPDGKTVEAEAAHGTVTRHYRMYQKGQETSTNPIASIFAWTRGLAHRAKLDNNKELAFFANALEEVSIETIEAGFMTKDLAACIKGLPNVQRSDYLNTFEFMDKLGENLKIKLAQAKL
# T cruzi growth-1 – blocks T. cruzi growth in NIH3T3 culture; T. cruzi beta-gal in NIH3T3, GalScreen luminescence, 90 h; inhibition, % at 8.34 µM; hit rate 5.9% among 77,000; AID 624255;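 active = mean inhibition above about 93%, with at least 55% of replicates each passing it, limit read from the data, passing the limit was not always enough; inconclusive = only one of those two conditions holds; inactive = neither condition holds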
# T cruzi growth-2 – Trypanosoma cruzi proliferation inhibition | shares compounds with T cruzi growth-1 | T. cruzi beta-gal in NIH3T3, GalScreen luminescence, 90 h | inhibition, % at 8.35 µM | hit rate 72% among 5,600 | AID 651739;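 active = mean replicate inhibition above about 95% and at least 55% of replicates individually reaching it, limit read from the data; inconclusive = only one of the two criteria is met; inactive = neither criterion is met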
# T cruzi growth-3 – blocks T. cruzi growth in NIH3T3 host cells. T. cruzi beta-gal in NIH3T3, GalScreen luminescence, 90 h. hit rate 21% among 5,600. shares compounds with T cruzi growth-1. inhibition, % at 2.09 µM;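 active = mean inhibition above about 95%, with at least 55% of replicates also reaching it, limit read from the data; inconclusive = meets just one of the two conditions; inactive = meets neither condition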;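 note: plate controls were neutral control median for no effect and positive control median for full effect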
# 3T3 cytotox – cytotoxicity in mouse NIH/3T3 fibroblasts; AID 651742; shares compounds with T cruzi growth-1; NIH/3T3 viability, CellTiter-Glo ATP luminescence, 90 h; hit rate 14% among 5,600; cytotoxicity (signal decrease), % at 8.35 µM;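 active = mean signal decrease across replicates above about 35% based on untreated-well scatter, with enough replicates individually passing, limit read from the data; inconclusive = no rule stated though some were filed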;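 note: 0% = median of neutral control wells and 100% = median of positive control wells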
# 3T3 cytotox 2 – kills mouse NIH/3T3 fibroblasts; shares compounds with T cruzi growth-1; NIH/3T3 viability, CellTiter-Glo ATP luminescence, 90 h; inhibition, % at 24.9 µM; hit rate 56% among 5,600;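 active = mean loss of cell viability signal at or above a set limit, and enough replicates individually reaching it; inconclusive = meets only the mean limit or only the replicate share; inactive = meets neither condition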;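 note: 0% = median of neutral control wells and 100% = median of positive control wells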
# * = called active by the depositor; u = inconclusive; x = no result shown.
SMILES,KDM4C inh,IDH1 mut inh,T cruzi growth-1,T cruzi growth-2,T cruzi growth-3,3T3 cytotox,3T3 cytotox 2
CC=Cc1ccc2n(c1=O)C[C@@H]1[C@@H](CO)[C@H](C(=O)Nc3ccc(-c4ccccc4)cc3)[C@H]2N1C(=O)CC (mixture of isomers),-2.5,x,134.6*,102.6*,12.6,24.0,48.0*
COc1cc(Cl)c(C)cc1NC(=O)CC1Sc2ccccc2NC1=O (stereo unspecified),x,0.1,x,x,x,x,x
CC(C)C1NC(=S)NC2=C1CCCC2 (stereo unspecified),x,-0.3,x,x,x,x,x
Cc1ccc(C(=O)Nc2ccc(OCC(=O)O)cc2)cc1,x,-0.3,x,x,x,x,x
CCn1c(SCC(=O)Nc2cccc(F)c2)nnc1-c1ccc(Cl)cc1Cl,x,0.1,x,x,x,x,x
C[C@H]1CCCCO[C@H](CN(C)C)[C@@H](C)CN([C@@H](C)CO)C(=O)c2cc(NC(=O)CCCCCC(=O)Nc3ccccc3N)ccc2O1,-0.9,x,96.6*,101.8*,17.3,8.2,16.8
C[C@@H](O)C#Cc1ccc([C@H]2[C@@H](CO)N3CCCCN(C(=O)c4cccc(F)c4)C[C@@H]23)cc1,-0.8,x,99.7*,87.7,60.3,2.1,22.1
COc1ccc(-c2ccc3n(c2=O)C[C@H]2[C@H](CO)[C@@H](C(=O)Nc4ccccc4)N(C)[C@@H]32)cc1,6.3,x,x,x,x,x,x
CN(C)C(=O)c1ccc(-c2ccc([C@@H]3[C@H]4CN(C(=O)C5CC5)CCCCN4[C@H]3CO)cc2)cc1,0.4,x,26.4,x,x,x,x
Cc1cccc(-n2c(N)cc(=O)nc2SCC(=O)Nc2sc3c(c2C#N)CCCCCC3)c1,x,0.7,x,x,x,x,x
Cc1cc(C)c(S(=O)(=O)N(CC(=O)Nc2ccc(C(N)=O)cc2)C2CCCCC2)c(C)c1,x,0.1,x,x,x,x,x
C[C@@H]1CCCCO[C@@H](CN(C)C(=O)Nc2ccccc2)[C@@H](C)CN([C@H](C)CO)C(=O)c2cc(NC(=O)Cc3ccccc3)ccc2O1,-0.4,0.7,6.2,x,x,x,x
CNC[C@H]1Oc2cc(C#Cc3ccccc3OC)ccc2S(=O)(=O)N([C@@H](C)CO)C[C@@H]1C,-2.8,-4.8,102.6*,106.2*,67.6,u,104.4*
C[C@@H]1CN([C@@H](C)CO)C(=O)c2cc(NC(=O)c3ccccc3)ccc2O[C@@H](C)CCCCO[C@H]1CN(C)Cc1ccccc1,-1.1,x,101.6*,97.8*,66.6,-1.1,61.5*
Cn1c(SCC(=O)NC23CC4CC(CC(C4)C2)C3)nnc1-c1cccc([N+](=O)[O-])c1,x,0.0,x,x,x,x,x
COc1ccc(S(=O)(=O)N(C)C[C@@H]2Oc3c(NC(=O)Nc4cccc5ccccc45)cccc3C(=O)N([C@@H](C)CO)C[C@H]2C)cc1,-0.6,2.3,x,x,x,x,x
CCOC(=O)c1c(NC(=O)c2ccc(N(C)S(C)(=O)=O)cc2)sc2c1CCCC2,x,0.4,x,x,x,x,x
COCC(=O)N1CCCCN2[C@@H](CO)[C@@H](c3ccc(-c4ccc(C)cc4)cc3)[C@@H]2C1,0.4,x,106.7*,74.7,75.2,-10.7,26.2*
C[C@@H]1CCCCO[C@H](CN(C)Cc2ccccc2)[C@@H](C)CN([C@H](C)CO)C(=O)c2cc(NC(=O)NC3CCCCC3)ccc2O1,-0.1,-0.1,-0.3,x,x,x,x
COc1ccccc1NC(=O)N1CCCCN2[C@H](CO)[C@H](c3ccc(-c4cccc(F)c4)cc3)[C@H]2C1,-1.7,x,28.5,x,x,x,x
COc1ccccc1N1C(=O)CC(SCC(=O)Nc2ccc(F)cc2)C1=O (stereo unspecified),x,0.4,x,x,x,x,x
CC=Cc1ccc2n(c1=O)C[C@@H]1[C@@H](CO)[C@H](C(=O)NCc3ccccn3)[C@H]2N1C (mixture of isomers),-0.6,x,56.5,x,x,x,x
COc1ccc(S(=O)(=O)Nc2ccc3c(c2)C(=O)N([C@@H](C)CO)C[C@H](C)[C@H](CN(C)S(=O)(=O)c2ccc(Cl)cc2)OCCCC[C@H](C)O3)cc1,-0.3,-0.2,u,107.8*,91.2,21.5,21.0
C[C@H]1CN([C@@H](C)CO)C(=O)c2cc(NS(=O)(=O)c3ccccc3)ccc2O[C@H]1CN(C)Cc1ccc(C(F)(F)F)cc1,0.2,-0.3,u,106.3*,61.6,16.3,8.3
C[C@@H]1CN([C@@H](C)CO)S(=O)(=O)c2ccc(C#CCN(C)C)cc2O[C@@H]1CN(C)Cc1ccccc1F,4.9,-3.1,84.4,x,x,x,x
SMILES,KDM4C inh,IDH1 mut inh,T cruzi growth-1,T cruzi growth-2,T cruzi growth-3,3T3 cytotox,3T3 cytotox 2
COCCN(C[C@@H]1[C@@H](c2ccccc2)[C@H](CO)N1C(C)=O)C(=O)c1ccccc1,-4.2,x,10.8,x,x,x,x
CC=Cc1ccc2n(c1=O)C[C@H]1[C@H](CO)[C@@H](C(=O)NCC)[C@@H]2N1C(=O)C1CC1 (mixture of isomers),1.8,x,-21.8,x,x,x,x
C[C@@H]1CN([C@H](C)CO)S(=O)(=O)c2ccc(-c3cccc(C#N)c3)cc2O[C@H]1CN(C)C(=O)c1ccc(F)cc1,1.7,-0.2,78.2,x,x,x,x
C[C@@H]1CCCCO[C@@H](CN(C)S(=O)(=O)c2ccc(Cl)cc2)[C@H](C)CN([C@@H](C)CO)C(=O)c2cc(NS(=O)(=O)c3cccs3)ccc2O1,0.1,-0.4,102.0*,105.0*,83.3,20.6,-2.2
O=C(C[C@@H]1CC[C@@H]2[C@H](COC[C@H](O)CN2C(=O)Nc2ccc(Cl)c(Cl)c2)O1)NCc1ccccc1,-0.9,x,54.9,x,x,x,x
CCn1c(SCC(=O)Nc2cccc(Br)c2)nnc1-c1ccco1,x,-0.1,x,x,x,x,x
COc1ccc(S(=O)(=O)N(C)C[C@H]2OCCCC[C@H](C)Oc3ccc(NS(=O)(=O)c4ccc(Cl)cc4)cc3C(=O)N([C@@H](C)CO)C[C@H]2C)cc1,-1.7,x,x,x,x,x,x
CCCNC(=O)[C@H]1[C@H](CO)[C@H]2Cn3c(cccc3=O)[C@@H]1N2CCC(F)(F)F,-1.3,x,2.4,x,x,x,x
C[C@H]1CN([C@@H](C)CO)S(=O)(=O)c2ccc(C#Cc3ccccc3)cc2O[C@@H]1CN(C)S(=O)(=O)c1ccccc1F,-0.9,0.2,125.1*,97.7*,103.5*,-16.6,29.3*
CCOC(=O)c1sc2ncn(CC(=O)Nc3ccccc3Cl)c(=O)c2c1C,x,0.3,x,x,x,x,x
CN(C)CC(=O)N1CCCCN2[C@H](CO)[C@H](c3ccc(-c4cccnc4)cc3)[C@H]2C1,0.0,x,108.0*,69.7,0.9,-5.7,2.1

# Screens: PubChem, Broad Institute
